Consider 40 compounds from ChEMBL document CHEMBL3108674, “6-Alkoxy-5-aryl-3-pyridinecarboxamides, a new series of bioavailable cannabinoid receptor type 1 (CB1) antagonists including peripherally selective compounds” (J Med Chem, 2013).

The term Ki denotes a measure of affinity in units of concentration, obtained from inhibition or displacement. As usually defined, the IC50 is the concentration that inhibits the measured activity by half.

One data set relates to Liver microsome. Briefly: Clearance in rat liver microsomes at 2 uM by LC-MS/MS analysis. The format is ADME. An outline of the steps: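 Rat liver microsomes at 0.5 mg/mL were incubated with 2 μM compound (final) and an NADPH-regenerating system. Aliquots were taken at 1, 3, 6, 9, 15, 25, 35 and 45 min and quenched in acetonitrile containing internal standard. Depletion was measured by LC-MS/MS. Clmic = −slope × 1000 / protein concentration (mg/mL), not corrected for microsomal protein binding.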

In a further data set the target is Cannabinoid receptor 2 (Homo sapiens, UniProt P34972). The experiment in a line: Displacement of [3H]CP55940 from human CB2 receptor expressed in CHOK1 cells after 1 hr by liquid scintillation counting analysis. The format is cell-based, CHO-K1. An outline of the steps:
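Membranes from butyrate-treated (5 mM, 24 h) CHO-K1 cells stably expressing human CB2, incubated with 0.3 nM [3H]CP55940 and increasing ligand concentrations, 60 min, 30 °C, pH 7.4 Tris buffer with 0.1% fatty acid-free BSA and 1% DMSO; nonspecific binding with 10 μM CP55940; filtration, scintillation counting; tested in triplicate.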
On the technique in general: Loss of bound radioactivity is the signal in a displacement assay; it reports binding, not function.

Another data set concerns the target Cannabinoid receptor 1 (Homo sapiens, UniProt P21554). The experiment in a line: Displacement of [3H]CP55940 from human CB1 receptor expressed in CHOK1 cells after 1 hr by liquid scintillation counting analysis. Format: cell-based, CHO-K1.

Molecules are shown by their SMILES.

Cannabinoid receptor 2, sequence (P34972 whole entry): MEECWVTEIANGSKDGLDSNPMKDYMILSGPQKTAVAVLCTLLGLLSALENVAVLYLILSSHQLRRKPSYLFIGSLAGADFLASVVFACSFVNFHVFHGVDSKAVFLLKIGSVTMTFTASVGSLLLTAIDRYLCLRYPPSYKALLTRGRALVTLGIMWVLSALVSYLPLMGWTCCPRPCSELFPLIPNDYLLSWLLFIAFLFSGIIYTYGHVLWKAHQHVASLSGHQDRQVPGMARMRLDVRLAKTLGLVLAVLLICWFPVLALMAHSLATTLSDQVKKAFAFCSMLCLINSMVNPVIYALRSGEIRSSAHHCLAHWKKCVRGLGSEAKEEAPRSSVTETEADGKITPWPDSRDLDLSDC
Cannabinoid receptor 1, sequence (P21554 whole entry): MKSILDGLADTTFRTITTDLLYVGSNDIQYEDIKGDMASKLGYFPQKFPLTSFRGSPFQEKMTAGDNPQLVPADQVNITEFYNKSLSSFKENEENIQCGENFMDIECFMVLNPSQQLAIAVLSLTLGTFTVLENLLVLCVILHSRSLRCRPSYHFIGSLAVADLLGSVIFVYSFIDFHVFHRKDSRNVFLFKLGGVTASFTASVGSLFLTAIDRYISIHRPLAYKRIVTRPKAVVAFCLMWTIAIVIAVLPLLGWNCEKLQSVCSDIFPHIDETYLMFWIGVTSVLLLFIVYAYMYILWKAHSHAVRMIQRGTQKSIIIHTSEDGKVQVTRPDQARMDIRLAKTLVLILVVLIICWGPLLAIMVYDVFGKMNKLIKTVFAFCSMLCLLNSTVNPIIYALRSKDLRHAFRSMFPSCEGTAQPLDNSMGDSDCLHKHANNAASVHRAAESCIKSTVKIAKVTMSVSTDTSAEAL

`O=C(N[C@@H]1CCCC[C@H]1O)c1cnc(Oc2ccccc2)c(-c2ccc(Cl)cc2)c1` returned a CLH with Liver microsome of 353 µL/min/mg. Besides, the values for the inhibition constant (Ki) on Cannabinoid receptor 2 and on Cannabinoid receptor 1 were more than 10000 nM and 1660 nM, respectively.
The corresponding values for `O=C(N[C@@H]1CCCC[C@H]1O)c1cnc(OCC2CC2)c(-c2cc(C(F)(F)F)ccc2Cl)c1` are 59 µL/min/mg, 2080 nM and 67.7 nM.
The like results for `CN(CC1CC1)c1ncc(C(=O)N[C@@H]2CCCC[C@H]2O)cc1-c1ccc(Cl)cc1` were, in that order, 1730 µL/min/mg, more than 10000 nM and 51.1 nM.
In the data set with Liver microsome, `O=C(N[C@@H]1CCCC[C@H]1O)c1cnc(OCc2ccccc2)c(-c2ccc(Cl)cc2)c1` showed a CLH of 20 µL/min/mg. The Ki is more than 10000 nM on Cannabinoid receptor 2 and 40.2 nM on Cannabinoid receptor 1.
Consider `NC(=O)c1ccc(-c2cc(C(=O)N[C@@H]3CCCC[C@H]3O)cnc2OCC2CC2)cc1`, for which the Ki at Cannabinoid receptor 2 is more than 10000 nM; at Cannabinoid receptor 1, more than 8000 nM.
For the compound `O=C(N[C@@H]1CCCC[C@H]1O)c1cnc(OCc2ccccn2)c(-c2ccc(Cl)cc2)c1`, the CLH in the data set on Liver microsome came to 44 µL/min/mg. Moreover, the Ki at Cannabinoid receptor 2 was more than 10000 nM; at Cannabinoid receptor 1 it was 139 nM.
`O=C(N[C@@H]1CCCC[C@H]1O)c1cnc(OCC(F)(F)F)c(-c2ccc(Cl)cc2)c1`: in the data set with Liver microsome, the CLH was found to be 23 µL/min/mg. Also, the Ki on Cannabinoid receptor 2 was more than 7000 nM; on Cannabinoid receptor 1, 12.4 nM.
The like results for `O=C(N[C@@H]1CCCC[C@H]1O)c1cnc(CCC2CC2)c(-c2ccc(Cl)cc2)c1` were, in that order, 1503 µL/min/mg, more than 10000 nM and 16.7 nM.
On to `O=C(N[C@@H]1CCCC[C@H]1O)c1cnc(OC2CCCC2)c(-c2cc(C(F)(F)F)ccc2Cl)c1`, for which, in the data set with Liver microsome, the CLH amounted to 367 µL/min/mg. For the same compound, the figures for the IC50 on Cannabinoid receptor 2 and on Cannabinoid receptor 1 were 2390 nM and 395 nM, respectively.
Take `Cc1cc(COc2ncc(C(=O)N[C@@H]3CCCC[C@H]3O)cc2-c2ccc(Cl)cc2)on1`: the CLH in the data set with Liver microsome worked out at 151 µL/min/mg. Moreover, the Ki on Cannabinoid receptor 2 is more than 10000 nM; at Cannabinoid receptor 1, 10.6 nM.
On to `O=C(N[C@H]1CCCC[C@@H]1O)c1cnc(OCC2CC2)c(-c2ccc(Cl)cc2)c1`, for which the Ki is 2640 nM at Cannabinoid receptor 2 and 247 nM at Cannabinoid receptor 1.
With `O=C(N[C@@H]1CCCC[C@H]1O)c1cc(-c2ccc(Cl)cc2)c(OCC2CC2)nn1`, the Ki at Cannabinoid receptor 2 was more than 3000 nM; at Cannabinoid receptor 1 it was more than 5000 nM.
On to `O=C(N[C@@H]1CCCC[C@H]1O)c1cnc(OCC2CC2)c(-c2ccc(Cl)cc2)n1`, for which the Ki on Cannabinoid receptor 2 worked out at 801 nM; on Cannabinoid receptor 1 it was 25.8 nM.
Regarding `COc1ccc(-c2cc(C(=O)N[C@@H]3CCCC[C@H]3O)cnc2OCC2CC2)cc1`, the Ki on Cannabinoid receptor 2 is more than 10000 nM; at Cannabinoid receptor 1, 66.4 nM.
The corresponding values for `CC(C)Oc1ncc(C(=O)N[C@@H]2CCCC[C@H]2O)cc1-c1ccc(Cl)cc1` are more than 10000 nM and 1070 nM.
With `O=C(N[C@@H]1CCCC[C@H]1O)c1cnc(OCC2CC2)c(-c2ccc(C(F)(F)F)cc2)c1`, the Ki is more than 10000 nM at Cannabinoid receptor 2 and 18.5 nM on Cannabinoid receptor 1.
On to `O=C(O)c1ccc(-c2cc(C(=O)N[C@@H]3CCCC[C@H]3O)cnc2OCC2CC2)cc1`, for which the Ki at Cannabinoid receptor 2 and on Cannabinoid receptor 1 was more than 10000 nM in each case.
In the case of `CS(=O)(=O)Nc1ccc(-c2cc(C(=O)N[C@@H]3CCCC[C@H]3O)cnc2OCC2CC2)cc1`, the Ki on Cannabinoid receptor 2 is more than 10000 nM; at Cannabinoid receptor 1 it was 1900 nM.
`O=C(N[C@@H]1CCCC[C@H]1O)c1cnc(OC2CCC2)c(-c2ccc(Cl)cc2)c1` came in with a CLH with Liver microsome of 210 µL/min/mg. The figures for the Ki at Cannabinoid receptor 2 and at Cannabinoid receptor 1 were more than 10000 nM and 208 nM, respectively.
Regarding `O=C(N[C@@H]1CCCC[C@H]1O)c1cnc(OCC2CC2)c(-c2ccc(Cl)c(Cl)c2)c1`, the Ki at Cannabinoid receptor 2 stood at 1260 nM; on Cannabinoid receptor 1 it was 305 nM.
In the data set with Liver microsome, `CCCCOc1ncc(C(=O)N[C@@H]2CCCC[C@H]2O)cc1-c1ccc(Cl)cc1` came in with a CLH of 101 µL/min/mg. The inhibition constant (Ki) was more than 10000 nM at Cannabinoid receptor 2 and 43.8 nM on Cannabinoid receptor 1.
The compound `O=C(N[C@@H]1CCCC[C@H]1O)c1cnc(OCc2cccnc2)c(-c2ccc(Cl)cc2)c1` showed a CLH in the data set with Liver microsome of 374 µL/min/mg. For the same compound, the results for the Ki at Cannabinoid receptor 2 and at Cannabinoid receptor 1 were more than 10000 nM and 23.5 nM, respectively.
Regarding `Cc1c(C(=O)N[C@@H]2CCCC[C@H]2O)cc(-c2cc(C(F)(F)F)ccc2Cl)n1CC1CCCCC1`, the CLH with Liver microsome is 1323 µL/min/mg. Also, the IC50 at Cannabinoid receptor 2 is more than 5000 nM; at Cannabinoid receptor 1, 9.5 nM.
Turning to `O=C(N[C@@H]1CCCC[C@H]1O)c1cnc(OCC2CC2)c(-c2ccc(Cl)cc2Cl)c1`, the figures for the Ki on Cannabinoid receptor 2 and on Cannabinoid receptor 1 were more than 5000 nM and 122 nM, respectively.
Turning to `C[C@](O)(CNC(=O)c1cnc(OCC2CC2)c(-c2ccc(Cl)cc2)c1)C1CC1`, the CLH in the data set on Liver microsome worked out at 2.4 µL/min/mg. Besides, the Ki was more than 10000 nM on Cannabinoid receptor 2 and 34.3 nM on Cannabinoid receptor 1.
The corresponding values for `O=C(N[C@@H]1CCCC[C@H]1O)c1cnc(OCC2CC2)c(-c2ccc(F)cc2)c1` are 37 µL/min/mg, more than 10000 nM and 42.8 nM.
Consider `O=C(N[C@@H]1CCCC[C@H]1O)c1cnc(OCC2CC2)c(-c2cccc(Cl)c2)c1`, for which the results for the Ki at Cannabinoid receptor 2 and on Cannabinoid receptor 1 were more than 5000 nM and 129 nM, respectively.
The like results for `O=C(N[C@@H]1CCCC[C@H]1O)c1ccc(OCC2CC2)c(-c2ccc(Cl)cc2)n1` were, in that order, 863 nM and 1830 nM.
With `O=C(N[C@@H]1CCCC[C@H]1O)c1cnc(OCC2CC2)c(-c2ccc(OC(F)(F)F)cc2)c1`, in the data set on Liver microsome, the CLH came out at 0 µL/min/mg. In addition, the inhibition constant (Ki) on Cannabinoid receptor 2 was more than 10000 nM; on Cannabinoid receptor 1 it was 23.6 nM.
`O=C(N[C@H]1CCCC[C@H]1O)c1cnc(OCC2CC2)c(-c2ccc(Cl)cc2)c1`: the CLH in the data set on Liver microsome came to 111 µL/min/mg. For the same compound, the Ki at Cannabinoid receptor 2 was more than 7000 nM; at Cannabinoid receptor 1 it was 104 nM.
For the compound `O=C(N[C@@H]1CCCC[C@H]1O)c1cnc(OCC2CC2)c(-c2ccccc2Cl)c1`, the Ki on Cannabinoid receptor 2 is more than 10000 nM; at Cannabinoid receptor 1 it was 190 nM.
Consider `O=C(N[C@@H]1CCCC[C@H]1O)c1cc(-c2ccc(Cl)cc2)c(OCC2CC2)cn1`, for which the Ki on Cannabinoid receptor 2 was 1530 nM; on Cannabinoid receptor 1 it was more than 7000 nM.
Regarding `O=C(N[C@@H]1CCCC[C@H]1O)c1cnc(OC2CCCCC2)c(-c2ccc(Cl)cc2)c1`, the CLH in the data set on Liver microsome turned out to be 662 µL/min/mg. The inhibition constant (Ki) was more than 10000 nM at Cannabinoid receptor 2 and 3030 nM on Cannabinoid receptor 1.
The like results for `O=C(N[C@@H]1CCCC[C@H]1O)c1cnc(OCc2ncccn2)c(-c2ccc(Cl)cc2)c1` were, in that order, 12 µL/min/mg, more than 10000 nM and 51.6 nM.
For `O=C(N[C@@H]1CCCC[C@H]1O)c1cnc(OCc2ccncc2)c(-c2ccc(Cl)cc2)c1`, in the data set with Liver microsome, the CLH is 118 µL/min/mg. For the same compound, the Ki was more than 10000 nM on Cannabinoid receptor 2 and 58.7 nM at Cannabinoid receptor 1.
Consider `O=C(N[C@@H]1CCCC[C@H]1O)c1cnc(OC2CCCC2)c(-c2ccc(Cl)cc2)c1`, for which the Ki at Cannabinoid receptor 2 is more than 10000 nM; on Cannabinoid receptor 1, 374 nM.
`O=C(N[C@@H]1CCCC[C@@H]1O)c1cnc(OCC2CC2)c(-c2ccc(Cl)cc2)c1` displayed a CLH with Liver microsome of 163 µL/min/mg. Further, the Ki on Cannabinoid receptor 2 is more than 5000 nM; at Cannabinoid receptor 1, 186 nM.
`NS(=O)(=O)c1ccc(-c2cc(C(=O)N[C@@H]3CCCC[C@H]3O)cnc2OCC2CC2)cc1`: the Ki at Cannabinoid receptor 2 and on Cannabinoid receptor 1 was more than 10000 nM in each case.
As for `O=C(NN1CCCCC1)c1cnc(OCC2CC2)c(-c2ccc(Cl)cc2)c1`, the Ki was more than 10000 nM on Cannabinoid receptor 2 and 563 nM at Cannabinoid receptor 1.
As to `N#Cc1ccc(-c2cc(C(=O)N[C@@H]3CCCC[C@H]3O)cnc2OCC2CC2)cc1`, the figures for the Ki at Cannabinoid receptor 2 and at Cannabinoid receptor 1 were more than 10000 nM and 23.6 nM, respectively.
